Three compounds from ChEMBL document CHEMBL4052821, “Chemical Modification for Proteolytic Stabilization of the Selective αvβ3 Integrin RGDechi Peptide: in Vitro and in Vivo Activities on Malignant Melanoma Cells” (J Med Chem, 2017) can be followed below.

Activity calls are given as the source filed them. The calls are words filed in the database; no cut-off is given here. Where a SMILES comes first, the peptide text is derived from it.

In series [1] the test system is WM266. The series can be described thus: (§1) Antiadhesive activity in alphavbeta3 integrin overexpressing human WM266 cells assessed as inhibition of cell adhesion onto vitronectin at 50 uM preincubated for 30 mins followed by cell seeding on vitronectin by RTCA relative to control. Type of series: functional. The procedure, abridged:
(§2)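 WM266 cells (4 × 10^4, RPMI/10% FBS) preincubated 30 min at 4 °C with peptide (50 μM) in adhesion buffer, then seeded on wells coated overnight at 4 °C with 10 μg/mL matrix and blocked with 1.5% BSA. Impedance cell index read every minute over 0–24 h. Adhesion rate taken as slope between two time points, expressed as % of untreated control.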

Series [2] has as its system WM266. The series can be described thus: (§3) Antiadhesive activity in alphavbeta3 integrin overexpressing human WM266 cells assessed as inhibition of cell adhesion onto fibronectin at 50 uM preincubated for 30 mins followed by cell seeding on fibronectin by RTCA relative to control. Type of series: functional. The procedure, abridged:
as §2

For series [3], the system named is WM266. As to the kind of experiment: (§4) Antiadhesive activity in alphavbeta3 integrin overexpressing human WM266 cells assessed as inhibition of cell binding to anti-alphaVbeta3 antibody at 50 uM after 1 hr by crystal violet staining-based assay relative to control. Type of series: functional. The procedure, abridged:
(§5)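 Plates coated with anti-αvβ3 antibody LM609 (10 μg/mL). WM266 cells (1.5 × 10^4/well) incubated with peptide (50 μM) for 1 h. Nonadherent cells washed off, adherent cells measured by crystal violet optical density as % of untreated control. At least three independent experiments in duplicate.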

The subject of series [4] is WM266. As to the kind of experiment: Antiinvasive activity in alphavbeta3 integrin overexpressing human WM266 cells at 50 uM after 18 hrs by Transwell assay relative to control. Type of series: functional, cell-based. In outline:
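Transwell inserts (8 μm) coated with ECL Cell Attachment. EDTA-detached WM266 cells (1 × 10^5, serum-free RPMI) with peptide (50 μM) in the upper chamber, 10% FBS RPMI below. Incubated 18 h at 37 °C. Invaded cells formalin-fixed, crystal violet stained and counted in four fields per chamber. Duplicate chambers.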

The subject of another series is HeLa. As to the kind of experiment: Antiadhesive activity in alphavbeta5 integrin overexpressing human HeLa cells assessed as inhibition of cell binding to anti-alphaVbeta5 antibody at 50 uM by RTCA cell index slope-based assay.
The subject of series [5] is Serum. As to the kind of experiment: Metabolic stability in human serum at 1 mg/ml after 3 to 24 hrs by RP-HPLC method. Type of series: ADME, cell-free. The procedure, abridged: (§6)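 Peptide solution (1 mg/mL, 160 μL) mixed with 400 μL human serum at 37 °C. Aliquots taken at 1, 2, 4, 8, 24 and 48 h were quenched with 15% TFA and centrifuged. Supernatants analysed by LC–MS, following loss of the intact-peptide peak.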

Series [6] in a line: (§7) Antiadhesive activity in alphavbeta3 integrin overexpressing human WM266 cells assessed as inhibition of cell adhesion onto vitronectin preincubated for 30 mins followed by cell seeding on vitronectin measured after 1 hr by crystal violet staining-based assay. The format is functional. In outline: (§8)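 Dose–response adhesion: WM266 cells preincubated with increasing peptide concentrations, then seeded on plates precoated with vitronectin or fibronectin (10 μg/mL). Adherent cells quantified after 1 h by crystal violet staining as % of untreated control. IC50 derived from this curve; means ± SE of three independent experiments in triplicate.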

The nature of series [7]: (§9) Antiadhesive activity in alphavbeta3 integrin overexpressing human WM266 cells assessed as inhibition of cell adhesion onto fibronectin preincubated for 30 mins followed by cell seeding on fibronectin measured after 1 hr by crystal violet staining-based assay. The format is functional. The procedure, abridged:
as §8

Series [8] in a line: as §4. The format is functional. The note with it: WM266, 1 h. In outline:
as §5

Series [9] is described as follows: Antimigratory activity in alphavbeta3 integrin overexpressing human WM266 cells at 50 uM after 24 hrs by wound healing assay relative to control. The format is functional. The procedure, abridged: (§10)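 Confluent WM266 monolayers scratched with a pipette tip, washed with PBS, then given medium containing peptide (50 μM). Phase-contrast images taken at 0, 24 and 48 h. Wound width expressed as % of the 0 h value. Three experiments in triplicate.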

Series [10] in a line: Antimigratory activity in alphavbeta3 integrin overexpressing human WM266 cells at 50 uM after 48 hrs by wound healing assay relative to control. The format is functional. In outline: as §10
Series [11] in a line: In vivo tumor uptake in CD1 nu/nu athymic mouse xenografted with alphavbeta3 integrin overexpressing human WM266 cells using NIR750 labeled compound at 1 nmol, iv after 3 to 24 hrs by fluorescence molecular tomography. Type of series: ADME, organism-based, Neoplasm. In outline: (§11)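 Peptides conjugated to VivoTag-S 750 NHS ester. 10 × 10^6 WM266 cells implanted in the right flank of CD1 nu/nu mice, fed alfalfa-free chow. At about 0.5 cm3 tumour volume, 1 nmol conjugate given i.v. (3 mice/group) under isoflurane. Whole-body FMT imaging at 3, 5 and 24 h, reported as tumour ROI counts/energy. Tumours excised at 24 h for ex vivo FMT.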

In series [12] the test system is Serum. As to the kind of experiment: Metabolic stability in human serum at 1 mg/ml after 48 hrs by RP-HPLC method. Type of series: ADME, cell-free. In outline: as §6
Series [13] is described as follows: as §1. Type of series: functional. The procedure, abridged: as §2
Series [14] in a line: as §3. The format is functional. In outline: as §2
In series [15] the test system is WM266. The series can be described thus: Antiadhesive activity in alphavbeta3 integrin overexpressing human WM266 cells assessed as inhibition of cell adhesion onto collagen 1 at 50 uM preincubated for 30 mins followed by cell seeding on collagen 1 by RTCA. Type of series: functional, cell-based. The procedure, abridged:
as §2

For series [16], the system named is WM266. The description is as §7. The format is functional. The procedure, abridged:
as §8

Series [17] relates to WM266. The series is described as §9. Type of series: functional. In outline:
as §8

In series [18] the target is Integrin alpha-V/beta-3 (Homo sapiens) (UniProt P05106+P06756). As to the kind of experiment: Competitive binding affinity to alphavbeta3 integrin in human WM266 cells using NIR750-labeled compound at 1 nmole after 1 hr in presence of excess of unlabeled compound by DAPI staining-based confocal microscopic method. The format is cell-based. The procedure, abridged: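 WM266 cells on coverslips incubated with 1 nmol NIR750-labelled peptide in DPBS/5% FBS for 1 h at 4 °C. For competition, cells were first preincubated 1 h at 4 °C with 1000-fold excess unlabelled parent. Cells fixed, DAPI-stained and immunostained for αvβ3, then imaged by confocal microscopy. Colocalization scored by Manders' coefficients.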

A short description of series [19]: Ex vivo tumor uptake in CD1 nu/nu athymic mouse xenografted with alphavbeta3 integrin overexpressing human WM266 cells using NIR750 labeled compound at 1 nmol, iv after 24 hrs by fluorescence molecular tomography. Type of series: ADME, organism-based, Neoplasm. The procedure, abridged: as §11

As for `N=C(N)NCCC[C@@H]1NC(=O)CNC(=O)[C@H](CC(=O)O)NC(=O)[C@@H](Cc2ccccc2)NC(=O)[C@H](CCCCN)NC1=O`, the inhibition entry in the series on WM266 [1], with WM266 [2], with WM266 [3] and in the series on HeLa was “Active” throughout. Besides, the outcome with WM266 [4] was Active.
For `CSCC[C@H](NC(=O)CC[C@@H]1NC(=O)[C@H](CC(=O)O)NC(=O)CNC(=O)[C@H](CCCNC(=N)N)NC(=O)[C@H](CCCCN)NC1=O)C(=O)N[C@@H](CC(=O)O)C(=O)N[C@@H](CC(=O)O)C(=O)N1CCC[C@H]1C(=O)NCC(=O)N[C@@H](CCCNC(=N)N)C(=O)N[C@@H](CC(N)=O)C(=O)N1CCC[C@H]1C(=O)N[C@@H](Cc1cnc[nH]1)C(=O)N[C@@H](CCCCNC(N)=O)C(=O)NCC(=O)N1CCC[C@H]1C(=O)N[C@@H](C)C(=O)N[C@H](C(=O)O)[C@@H](C)O` (HELM PEPTIDE1{M.D.D.P.G.R.N.P.H.[NC(=O)NCCCC[C@H](N[*:1])C(=O)[*:2]].G.P.A.T}|PEPTIDE2{R.G.D.E.K}$PEPTIDE1,PEPTIDE2,1:R1-4:R3|PEPTIDE2,PEPTIDE2,1:R1-5:R2$$$V2.0), the Stability result with Serum [5] is reported as “Unstable”. Further, the IC50 in series [6] stood at 25.5 µM; in series [7], 53 µM. Also, in [8], the inhibition at 50 µM came out at 40%. Moreover, the Activity is reported as 31% in [9] and 20% in series [10]. Further, in the series with WM266 [4], the outcome was Active. Moreover, the Drug uptake result in series [11] was “Active”. In addition, the inhibition entry in the series with HeLa is “inactive”.
As for `CSCC[C@H](NC(=O)CC[C@@H]1NC(=O)[C@H](CC(=O)O)NC(=O)CNC(=O)[C@H](CCCNC(=N)N)NC(=O)[C@H](CCCCN)NC1=O)C(=O)N[C@@H](CC(=O)O)C(=O)N[C@@H](CC(=O)O)C(=O)N1CCC[C@H]1C(=O)NCC(=O)N[C@@H](CCCNC(=N)N)C(=O)N[C@@H](CC(N)=O)C(=O)N1CCC[C@H]1C(=O)N[C@@H](Cc1cnc[nH]1)C(=O)N[C@@H](CCCCNC(N)=O)C(=O)NCC(=O)N1CCC[C@H]1CN[C@@H](C)C(=O)N[C@H](C(=O)O)[C@@H](C)O` (HELM PEPTIDE1{M.D.D.P.G.R.N.P.H.[NC(=O)NCCCC[C@H](N[*:1])C(=O)[*:2]].G.[C[C@H](NC[C@@H]1CCCN1[*:1])C(=O)N[C@H](C(=O)O)[C@@H](C)O]}|PEPTIDE2{R.G.D.E.K}$PEPTIDE1,PEPTIDE2,1:R1-4:R3|PEPTIDE2,PEPTIDE2,1:R1-5:R2$$$V2.0), the Stability result in the series with Serum [12] is recorded as “Stable”. Besides, the inhibition at 50 µM in series [13] is 55%; in series [14], 33%; in series [8], 40%. For the same compound, the inhibition entry in the series on WM266 [15] and with HeLa was “inactive” in each case. The IC50 in [6] turned out to be 5.2 µM; in series [7], 20.7 µM. The inhibition entry in the series with WM266 [16] and with WM266 [17] was “Dose-dependent effect” throughout. Also, the Activity is 54% in series [9] and 33% in [10]. For the same compound, the outcome (with WM266 [4]; in series [18]) was Active. Moreover, the Drug uptake result in series [11] and in [19] was “Active” throughout.
